Source: PubChem (Johns Hopkins Ion Channel Center)
TRPC6 inh: mouse TRPC6 channel inhibition; B-score at 10 µM; AID 2553; HEK293-TRPC6, membrane potential dye, ACh-evoked depolarization; hits give low values; 1.1% of 310,000 active;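 active = B-score under library mean minus 3 SD, initial fluorescence not abnormally high, positive integrated signal ratio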;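 note: B-score derived from integrated fluorescence ratio over the kinetic read; more negative B-score means stronger inhibition of depolarization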
TRPC4 act: TRPC4 (mouse) channel activation. Q9QUQ5. HEK293 TRPC4beta/mu-opioid, Fluo4 calcium fluorescence; hits give high values. B-score at 10 µM. 0.49% of 310,000 active. AID 2237;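 active = B-score above 5 SD of library B-scores, and initial fluorescence ratio not above library mean plus 5 SD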;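 note: positive B-score marks a calcium rise read as TRPC4 activation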
Target sequence (Q9QUQ5 whole entry, looked up): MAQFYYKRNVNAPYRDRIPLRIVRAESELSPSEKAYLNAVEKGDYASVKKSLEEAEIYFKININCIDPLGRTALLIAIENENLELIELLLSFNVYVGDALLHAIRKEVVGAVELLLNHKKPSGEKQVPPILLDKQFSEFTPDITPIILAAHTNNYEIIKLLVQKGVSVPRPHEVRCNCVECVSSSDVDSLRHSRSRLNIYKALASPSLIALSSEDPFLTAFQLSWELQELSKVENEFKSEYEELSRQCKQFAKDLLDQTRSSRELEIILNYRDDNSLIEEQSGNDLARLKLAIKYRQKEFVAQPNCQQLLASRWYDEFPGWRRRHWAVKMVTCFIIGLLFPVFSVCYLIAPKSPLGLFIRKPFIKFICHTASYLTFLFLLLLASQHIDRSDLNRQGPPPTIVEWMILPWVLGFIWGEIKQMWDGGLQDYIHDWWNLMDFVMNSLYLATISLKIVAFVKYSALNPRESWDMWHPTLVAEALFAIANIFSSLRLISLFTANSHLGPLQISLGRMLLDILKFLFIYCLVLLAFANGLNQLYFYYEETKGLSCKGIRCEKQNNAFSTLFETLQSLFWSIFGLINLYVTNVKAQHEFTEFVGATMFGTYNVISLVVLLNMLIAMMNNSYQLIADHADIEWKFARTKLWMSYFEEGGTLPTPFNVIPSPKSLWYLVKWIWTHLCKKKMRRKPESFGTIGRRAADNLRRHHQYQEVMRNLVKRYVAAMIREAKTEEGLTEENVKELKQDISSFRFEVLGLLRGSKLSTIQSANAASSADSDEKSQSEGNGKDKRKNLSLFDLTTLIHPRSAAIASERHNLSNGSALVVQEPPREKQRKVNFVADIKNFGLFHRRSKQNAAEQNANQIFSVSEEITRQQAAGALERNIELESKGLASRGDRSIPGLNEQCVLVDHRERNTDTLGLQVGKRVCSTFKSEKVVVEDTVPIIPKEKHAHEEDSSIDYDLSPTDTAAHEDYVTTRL
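system = HEK293 cells stably co-expressing mouse TRPC4beta and mu-opioid receptor | schedule = Fluo4 dye loading 45 min at room temperature, 110 s recording | measure = B-scored integrated calcium fluorescence ratio | signal = Fluo4 calcium-sensitive dye fluorescence, kinetic, 1 Hz baseline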
TRPC4 potent: allosteric potentiators of mouse TRPC4 channel | HEK293 TRPC4beta/mu-opioid, DAMGO EC20, Fluo-4 Ca2+ flux; hits give high values | B-score at 10 µM | 0.42% of 310,000 active | AID 2227 | Q9QUQ5;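 active = B-score of calcium response area above 5 SD of library B-scores, with initial fluorescence ratio within 5 SD of library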
TRPC6 activator: activators of mouse TRPC6 channel; AID 2550; 0.13% of 310,000 active; B-score at 10 µM; HEK293-TRPC6 membrane potential dye fluorescence; hits give high values;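 active = B-score of the integrated fluorescence ratio above library mean plus 3 SD, and starting fluorescence ratio within library mean plus 5 SD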;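 note: higher score means more depolarization so channel activation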
TRPC4 inh: inhibitors of mouse TRPC4 channel. HEK293 TRPC4beta/mu-opioid, DAMGO-evoked Fluo4 calcium flux; hits give low values. Q9QUQ5. B-score at 10 µM. 0.39% of 300,000 active;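 active = B-score over 3 SD under the library average, no early fluorescence shift, positive overall ratio signal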
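Assay system – HEK293 line stably carrying TRPC4beta and mu-opioid receptor · Doses – single dose · Detection – Fluo4 calcium-dye fluorescence, kinetic read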
Kir21 inh: Kir2.1 (mouse) channel inhibition. P35561. HEK293-Kir2.1, FluxOR thallium flux fluorescence; hits give low values. B-score at 10 µM. 0.85% of 310,000 active. AID 1672;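 active = fluorescence ratio B-score at or below minus 3 SD of library scores, with starting-brightness B-score within 2 SD, cut at about -4.2 in these data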;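 note: channel flux triggered by added potassium and thallium sulfate stimulus; B-score of peak minus minimum fluorescence over baseline after thallium stimulus; more negative B-score means stronger Kir2.1 block with less thallium influx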
Each line names hits and unclear results; the compound was inactive in the other large screens. Only some compounds are listed: those with a hit (about 3% of all), similar ones and a draw of the others.

Cc1ccccc1Nc1nc(N)nc(COC(=O)[C@@H](NC(=O)c2ccccc2Cl)C(C)C)n1	none
COc1cccc(CN2CCNC(=O)C2CC(=O)N(C)C2CCCCC2)c1OC (stereo unspecified)	none
O=C1c2ccccc2C2(c3cc(C(F)(F)F)cc(C(F)(F)F)c3)NCCN12 (stereo unspecified)	TRPC4 inh -6
CCSC1=C(C#N)C(c2ccc(C)o2)CC(=O)N1 (stereo unspecified)	none
Cc1ccc(-c2ccc(=O)n(Cc3c(F)cccc3Cl)n2)cc1	none
COc1ccc(NC(=O)CN2CCC(C(=O)c3ccc(F)cc3)CC2)c(OC)c1	none
C(=N\n1cnnc1)/c1ccccn1	none
Cc1ccc(CNC(=O)CCSCc2ccccc2C)cc1	none
Cc1cc(C)c2nc(-c3cccc(Cl)c3)c(C)c(C(=O)N3CCOCC3)c2c1	none
CN(C)CCCN(C(=O)c1ccc(Br)s1)c1nc2cc3c(cc2s1)OCO3	TRPC4 inh -7
CCSC1=N/C(=C\c2ccc(OC)cc2)C(=O)N1	TRPC4 potent 86
CCCN1C(=O)/C(=C/c2c(N3CCNC(=O)C3CC(=O)OCC)nc3c(C)cccn3c2=O)SC1=S (stereo unspecified)	TRPC6 activator 27.1
Cc1cccc(C)c1OCC(O)CN1CCc2ccccc2C1 (stereo unspecified)	none
COC(=O)c1ccc2nc(C)c(C)nc2c1	none
CCOC(=O)C1CCCN(CC(=O)c2ccc(F)cc2)C1 (stereo unspecified)	TRPC4 act 81
CC(C)(C)C(=O)NC(=S)NNC(=O)c1ccc(-c2ccccc2)cc1	TRPC4 act 277
COc1ccc2c(Cl)c(-c3nnc(SCC(=O)c4ccccc4)n3C)sc2c1	TRPC4 act 104
CN(Cc1ccccn1)C(=O)CC1C(=O)NCCN1Cc1cccc(Oc2ccccc2)c1 (stereo unspecified)	none
O=C(Nc1ccc(Cl)cc1)c1ccc2nsnc2c1	none
OC(COc1c(F)cc(Br)cc1F)CN1CCc2ccccc2C1 (stereo unspecified)	Kir21 inh -7
O=C(CCC(=O)N(CC(=O)NC1CCCC1)Cc1ccc(F)cc1)Nc1nccs1	none
c1ccc(C[C@H]2CNCCN2CC2CCCCC2)cc1	none
CC(C)N=C(NS(=O)(=O)NC(=O)c1ccccc1)c1ccccc1	none
O=C(c1cc(-c2ccccc2Cl)nc2ccccc12)N1CCOCC1	none
Cc1ccccc1C1c2[nH]c3ccccc3c2C[C@H]2C(=O)N(C3CCN(Cc4ccccc4)CC3)CC(=O)N12 (stereo partly specified)	TRPC4 act 48
CCCCCc1ccc(OCCOCCn2c[n+](C)c3ccccc32)c(CCCCC)c1	TRPC4 act 51
CC1(C)CC(=O)N(Cc2ccccc2)C(=O)C1	none
c1ccc(C2(CN3CCNC[C@H]3Cc3cccc4ccccc34)CC2)cc1	TRPC4 act 84
CCN(CC)CC(=O)Nc1ccc(C)cc1Br	none
COc1ccc(Cn2nnnc2C(c2ccccc2Cl)N2CCN(C3CCCC3)CC2)cc1 (stereo unspecified)	Kir21 inh -5.1
Cc1ccc(C2=NC(C(F)(F)F)(C(F)(F)F)c3c(n(-c4ccc(F)cc4)c(=O)[nH]c3=O)N2)cc1	TRPC4 potent 12
Cc1ccc(-n2c(SCC(=O)Nc3cccc(S(=O)(=O)NC4=NCCCCC4)c3)nc3ccccc3c2=O)cc1	TRPC4 act 72
Cc1nnc(C)c2c(C)n(C(c3ccccc3)c3ccccc3)c(C)c12	Kir21 inh -4.5
COc1ccc(Cn2nnnc2C(c2ccccc2)N2CCN(C3CCCC3)CC2)cc1 (stereo unspecified)	none
Cc1cccc(C(=O)NC(=S)NCc2ccccc2)c1	none
COC(=O)C[C@H]1c2cc(C(F)(F)F)ccc2S(=O)(=O)N1Cc1ccccc1OC	none (no result: TRPC4 inh)
COc1ccc(CN2CCc3c([nH]c4ccccc34)C2)cc1Br	Kir21 inh -4.3
Cc1ccc(OCCCCN(C)Cc2ccccc2)c(Br)c1	Kir21 inh -12.5
CC(C)(C)c1ccc(OCCNCc2ccccc2)cc1	none
O=C(OCCN1CCCCC1)c1ccccc1Br	none
Cc1ccc(-n2nnnc2C(Cl)c2nnnn2-c2ccc(C)cc2)cc1	Kir21 inh -12
COC(=O)c1ccccc1OCCCN(C)C	TRPC4 potent 11
CC(NC(=O)/C(C#N)=C/c1ccc([N+](=O)[O-])o1)c1ccccc1 (stereo unspecified)	Kir21 inh -7.7
COc1cccc(CN2CCN(C3CCN(c4ccccc4F)CC3)CC2CCO)c1 (stereo unspecified)	TRPC4 inh -5
CCCCN(CC)CCCNC(=O)CN1C(=O)CSc2ccc(S(=O)(=O)N3CCOCC3)cc21	TRPC4 act 55
Cc1ccccc1C(=O)NNC(=S)NC(=O)COc1ccccc1	TRPC4 act 177
COc1ccc(CN(CCC(c2ccccc2)C2CCOC(C)(C)C2)C(C)=O)cc1 (stereo unspecified)	none
Cc1ccc(C(C)C)c(OCC(O)CN2CCc3ccccc3C2)c1 (stereo unspecified)	Kir21 inh -9.1
COc1ccc(CCNC(=O)c2cc(=O)c3cc(C)ccc3o2)cc1OC	none
COc1ccc(CNC(=O)CCCC(=O)n2nc(C)c3ccccc32)cc1	none
COC(=O)CN1C(=O)COc2ccc(S(=O)(=O)N3CCCCCC3)cc21	none
Cc1ccc(S(=O)(=O)N(CC#N)CC#N)cc1	none
CC(=O)/C(=N/Nc1ccc([N+](=O)[O-])cc1)N1CCCc2ccccc21	none
Cc1cc(C)c2cc(CN(CCN3CCCC3)C(=O)Nc3ccc(F)cc3)c(=O)[nH]c2c1	none
O=C(/C=C/c1ccc([N+](=O)[O-])cc1)c1cccnc1	Kir21 inh -4.3
CSc1nc(C)cc(OCC(=O)N/N=C/c2ccccc2O)n1	none
CCCS(=O)(=O)N1CCN(Cc2ccc3c(c2)c2ccccc2n3CC)CC1	Kir21 inh -5.9
Cc1cc(Cl)cc(C)c1OCCOCCNCc1ccccc1	Kir21 inh -12
Cc1ccc(CN2C(=O)CSc3ccc(C(=O)NCCN4CCOCC4)cc32)cc1	none
COc1ccc(OCC(=O)Nc2ccccc2N2CCN(C)CC2)cc1	TRPC4 inh -6
COc1cccc(C2=NN(C(=O)c3ccco3)C(c3ccco3)C2)c1 (stereo unspecified)	TRPC4 inh -6
COc1ccc(CCc2nnc(NS(C)(=O)=O)s2)cc1	none
Cc1nnc2ccc(-c3ccc(NS(=O)(=O)c4ccc(F)cc4F)cc3)nn12	none
O=C(/C=C/c1ccc(Cl)cc1)N1CCOCC1	none
COc1cccc(-n2nc(C#N)c(Cl)cc2=O)c1	Kir21 inh -4.62
CN(C)CCN(Cc1ccccc1)c1nccc(N(C)C)c1C#N	none
Cc1ccc(CNC(=O)c2ccc(N3CCc4ccccc43)c([N+](=O)[O-])c2)cc1	Kir21 inh -6.53
COC(=O)CSC1=NS(=O)(=O)c2ccccc21	Kir21 inh -5.8
Cn1nnc2cc(NC(=O)Nc3cccc(C(F)(F)F)c3)ccc21	none
Cc1cc(C)c(S(=O)(=O)N2CCN(C)CC2)c(C)c1	TRPC4 potent 21
